# High-throughput results (PubChem BioAssay)
# Rows were chosen to be rich in hits. Some 2.3% of all compounds tested hit in one or more screens of this group.
# HIF activator = HIF pathway transcriptional activation; actives 0.32% (n = 300,000); activation, % at 7.5 µM (by protocol); AID 1910; U2OS HRE-luciferase reporter, luminescence; normalized: DMSO 0%, desferrioxamine 100%;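 active means mean activation of at least 10% of the iron chelator positive control signal, with at least half of replicates also reaching 10%; inconclusive means mean and replicate majority disagree about reaching 10%; inactive means mean and most replicates under 10%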
# A1 inh = inhibitors of the anti-apoptotic protein A1, read as caspase activation; MEF A1-2A-BIM cells, Caspase-Glo 3/7 luminescence, 3 h; percent of clofoctol response, vehicle zero; caspase activation, % (concentration not given with the values); actives 0.066% (n = 330,000);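 active means over half of replicate activation scores above 10%, or exactly half above 10 with the replicate mean above 10; inconclusive means replicate mean below 10 yet half the replicates above 10; inactive means over half of replicates below 10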
# Beta cell apopt = beta cell apoptosis inhibition. INS-1E cytokine-induced death, ATP luminescence, 48 h; percent of positive-control rescue, neutral wells zero. protection from apoptosis, % (concentration not given with the values). actives 0.8% (n = 300,000). AID 435005;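 active means Every replicate reaches about 75%, or at least half do and their mean reaches it too, limit read from the data; inconclusive means At least half of replicates reach the limit but their mean does not; inactive means Under half of replicates reach the limit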;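 further: 0% = cytokine-treated negative control wells and 100% = positive control rescue; higher means more ATP so stronger rescue from cytokine killing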
# T cruzi repl = T. cruzi replication inhibition. T. cruzi beta-gal in NIH3T3, luminescence, 90 h. inhibition, % (no concentration beside the values). actives 1.4% (n = 300,000). AID 1885;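 active means mean inhibition across valid replicates above about 55%, limit read from the data; inconclusive means mean below that limit but half or more replicates reach it; inactive means mean below it, under half of replicates reach it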;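 further: signal also drops with host cell toxicity which is not excluded here; 0% = plate median of DMSO wells and 100% = zero luminescence signal; higher percent means less beta-gal luminescence so fewer parasites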
#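 System: mouse NIH/3T3 fibroblasts infected with β-gal-expressing T. cruzi Tulahuen C4 / Input: NIH/3T3 cells, 5,000 per well / Buffer or medium: Low-serum DMEM with 2% FBS / Probe or stimulus: 5000 reporter trypomastigotes per well / Schedule: ≥90 h infection period, 3 h prior cell attachment / Measured by: GalScreen luminescence, 60 min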
# KLF5 inhibitor = inhibitors of KLF5 expression; DLD-1 KLF5 promoter-luciferase reporter, luminescence; inhibition, % at 5 µM; actives 0.23% (n = 290,000); AID 1700;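 active means inhibition above a per-plate limit of that plate's mean compound inhibition plus 3 SD, cut at about 60% in these data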;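 further: 0% = DMSO wells and 100% = LY294002 at 200 µM; higher means less KLF5 promoter-driven luciferase light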
# Active calls of the source: *; ? = inconclusive; nt = no result given; ! = repeats disagree.
SMILES,HIF activator,A1 inh,Beta cell apopt,T cruzi repl,KLF5 inhibitor
COc1ccc(C(=O)N/C(=C\c2cn(C)c3ccccc23)C(=O)N2CCOCC2)cc1,0.8,0.5,2.4,5.1,-21.1
COc1ccc2[nH]cc(CCNC(=O)c3ccc4ccccc4n3)c2c1,0.3,-1.2,16.2,-6.9,7.1
O=C(CSc1ncnc2c1nnn2Cc1ccc(F)cc1)NC1CCCCC1,-0.2,-2.1,-19.9,78.8*,-13.7
Fc1ccc(-c2cc3nc(-c4ccccc4)cc(N4CCN(CCN5CCOCC5)CC4)n3n2)cc1,0.1,nt,nt,55.1*,-31.1
O=C(COC(=O)CCc1ccc(S(=O)(=O)N2CCOCC2)cc1)NC(=O)NC1CCCCC1,-0.3,1.6,-7.4,-3.4,-14.6
COC(=O)c1ccc(CN2CCCC(C(=O)c3ccccc3OC)C2)cc1 (centres undefined),-1.1,-0.5,-6.5,22.2,-14.1
COc1ccc(-c2cn(Cc3ccc4ccccc4c3)nn2)cc1,-0.7,-1.7,-8.3,2.8,-42.6
CC(=O)Nc1cccc(NC(=O)CSc2ccc(-c3ccccn3)nn2)c1,3.0,0.9,0.7,6.3,-17.8
O=C(c1ccc(-c2ccc([N+](=O)[O-])cc2)o1)N1CCCCC1,1.5,0.3,5.2,-8.3,-31.9
CCCCC(CC)CN1C(=O)/C(=C/c2ccncc2)SC1=S (centres undefined),0.4,0.2,88.3*,-5.3,1.4
COc1ccc(NC(=S)N(Cc2ccc(C)cc2)Cc2ccccn2)cc1,4.0,0.9,0.2,77.5*,-5.4
CN(C)C(CNC(=O)c1ccc2nccnc2c1)c1ccco1 (centres undefined),nt,-0.7,-4.1,nt,nt
Cc1ccc2nc(C)cc(N/N=C/c3cccc(O)c3)c2c1,0.7,0.0,2.3,-7.3,-13.5
FC(F)(F)c1cccc(CN2CCC(c3cc(-c4cccs4)n[nH]3)CC2)c1,-0.3,-0.6,23.7,60.6*,-13.8
CCOC(=O)c1cnc(-n2nc(C)cc2C)nc1NC,1.9,-0.4,0.2,-7.9,-17.1
O=c1c2ccccc2ncn1CCOCCOc1ccc([N+](=O)[O-])cc1,-0.9,-0.5,3.0,-0.5,-2.1
Cc1c(C(C)C[C@H](C)O)oc(=O)c2c1Oc1c(C)c(C(C)C[C@H](C)O)oc(=O)c1C2 (some centres undefined),nt,0.9,-0.5,nt,nt
O=C(OCn1ncc(Cl)c(Cl)c1=O)c1cccc(C(F)(F)F)c1,-5.5,?,6.8,54.3,0.9
O=C1C=C(N(CCO)Cc2ccccc2)c2ccccc2C1=O,-5.3,nt,nt,77.7*,-41.6
CCOC(=O)N/N=C(/C)c1ccc([N+](=O)[O-])o1,0.1,0.3,-4.9,57.5*,-21.6
COc1ccc2ccccc2c1CNC(C)CCc1ccccc1 (centres undefined),-1.8,0.7,nt,56.4*,-22.4
CCN(CC)S(=O)(=O)c1cc([N+](=O)[O-])ccc1NNC(=O)Nc1ccc(Cl)c(Cl)c1,-8.8,1.9,113.2*,60.5*,7.1
CC1CCN(CCOCCOc2ccc(Cl)cc2Br)CC1,0.6,0.3,10.5,63.8*,-2.9
COc1cccc(C2c3c(C)nn(-c4ccc([N+](=O)[O-])cc4)c3N=C3C(=O)Nc4ccccc4N32)c1 (centres undefined),-1.4,0.3,25.0,62.7*,-1.0
Cc1ccc(O)c(C(=O)c2cc(C(=O)NCCc3ccccc3)c(=O)n(CCc3ccccc3)c2)c1,-0.4,0.8,-3.3,61.1*,-4.3
SMILES,HIF activator,A1 inh,Beta cell apopt,T cruzi repl,KLF5 inhibitor
COc1cc2nc(NCCCN3CCN(C)CC3)n3nc(-c4ccccc4)nc3c2cc1OC,0.4,0.7,19.4,62.3*,-22.6
O=C(Nc1nc(-c2ccc(S(=O)(=O)N3CCCCCC3)cc2)cs1)c1cccs1,0.3,0.1,17.8,70.3*,-30.0
COCCn1c(Cc2ccccc2)nnc1SCC(=O)NC1CC1,-0.1,0.1,-4.4,-3.0,3.8
CC(C)(C)c1ccc(-n2ncc3c2CCCC3NC(=O)C2(C(N)=O)CC2)cc1 (centres undefined),0.5,-3.2,78.3*,-8.3,-6.6
Cc1ccc(/C(N)=N/OC(=O)N2CCOCC2)cc1,0.8,0.4,nt,55.1*,-22.3
CC(=O)N1CCN(c2ccc(NC(=O)c3ccc([N+](=O)[O-])cc3Cl)cc2)CC1,-1.4,1.4,0.6,5.8,-31.3
CC(C)N(CCn1c(SCC(=O)N2CC(=O)Nc3ccccc32)nc2ccccc2c1=O)C(C)C,0.2,-0.7,-3.2,69.0*,-4.4
O=[N+]([O-])/C=C/c1cn(Cc2ccc(F)cc2)c2ccccc12,0.1,0.5,78.2*,1.4,-6.5
COc1cccc2sc(Nc3nnc(-c4ccc(F)cc4)o3)nc12,1.0,-4.6,25.6,42.8,-15.2
CC1CC(C)CN(C(=O)c2cc(S(=O)(=O)N3CCCCC3)ccc2Cl)C1 (centres undefined),0.3,0.5,1.7,5.9,nt
O=C(Nc1cccc(Cl)c1)Nc1ccccc1-n1ccnc1,0.2,0.5,-7.6,56.6*,10.9
CCOC(=O)N1CCN(C(=O)C2CCCN(c3ncnc4c3nc3n4CCCCC3)C2)CC1 (centres undefined),-0.2,0.9,-2.9,6.9,-5.9
O=C(NNc1nc2ccccc2s1)c1ccc(F)cc1,nt,-1.1,14.7,1.7,-12.0
O=C(Cn1ncc(Cl)c(Cl)c1=O)N1CCc2ccccc21,-6.5,nt,nt,82.0*,4.3
COc1ccccc1N(C(=O)c1ccncc1)c1nc(-c2ccc([N+](=O)[O-])cc2)cs1,0.0,-0.9,14.7,62.1*,-45.6
O=C(c1cc(-c2ccncc2)nc2ccc(Br)cc12)N1CCN(c2ccccn2)CC1,0.1,1.3,0.5,?,-13.9
O=C(Cc1ccc(F)cc1)Nc1ccccc1Sc1ccccc1,-0.3,0.4,3.4,10.7,-11.1
Cc1cc2c(n1-c1ccc(Br)cc1)CC(C)(C)CC2=O,0.4,0.0,nt,57.9*,-4.6
COc1cc(C2CC(=O)c3cnc(N4CCN(Cc5ccccc5)CC4)nc3C2)cc(OC)c1OC (centres undefined),-0.4,-0.1,14.8,-0.4,-9.2
COc1ccc(CC(=O)Nc2cccc(-c3nnc(-c4ccc(C)cc4)o3)c2)cc1OC,0.3,-0.8,42.2,15.9,-12.4
CCCCN(CC)CCCNC(=O)c1cn(-c2ccc(OC)cc2)c(=O)c2ccccc12,0.2,-0.6,-1.8,58.2*,-21.7
CC(C)c1ccc2c(c1)C(N1CCNCC1)Cc1ccc(F)cc1S2 (centres undefined),0.5,0.1,116.3*,nt,nt
